Assay results published in ChEMBL document CHEMBL1821673, “Development of β-amino alcohol derivatives that inhibit Toll-like receptor 4 mediated inflammatory response as potential antiseptics” (J Med Chem, 2011).
pIC50: −log10 of the molar value. Activity calls are given as the source filed them. No cut-off for these calls is given here.

Key:
Toll-like receptor 4 [1] = molecular target: T1, Toll-like receptor 4 (Homo sapiens, UniProt O00206); test: Inhibition of LPS-induced TLR4 activation in human whole blood assessed as inhibition of TNFalpha release preincubated for 5 to 10 mins
Summary of the method: (§1)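 Fresh human blood anticoagulated with lepirudin, preincubated with compound 5–10 min at 37 °C, then stimulated with 100 ng/mL ultrapure E. coli 0111:B4 LPS, rotating 2 h at 37 °C. Stopped with EDTA 10 mM final; plasma TNF-α, IL-8 and IL-6 measured by singleplex Bio-plex, expressed as % of LPS without inhibitor. n = 3 or 9, paired two-sided t-test.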

Toll-like receptor 4 [2] = molecular target: T1, Toll-like receptor 4; test: Inhibition of LPS-induced TLR4 activation in human whole blood assessed as inhibition of TNFalpha release at 250 uM preincubated for 5 to 10 mins; summary of the method: as §1
Liver = test: Intrinsic clearance in human liver S9 fractions at 1 uM after 60 mins by LC-MS/MS analysis; assay type: ADME, subcellular, S9 fraction; settings: s9, 1 h
Summary of the method: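 1 µM in <0.25% DMSO, 37 °C, pooled rat or human S9 at 1 mg/mL, with 1 mM each of NADPH, UDPGA, PAPS and GSH. Sampled at 0, 10, 20, 30 and 60 min; peak-area ratio to internal standard by LC-MS/MS without a standard curve. CLint = k/P.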

Cytochrome P450 2C19 = Cytochrome P450 2C19 (Homo sapiens, UniProt P33261); test: Inhibition of CYP2C19 in human liver microsomes using S-mephenytoin as probe; assay type: ADME, Microsome
Cytochrome P450 2D6 = Cytochrome P450 2D6 (Homo sapiens, UniProt P10635); test: Inhibition of CYP2D6 in human liver microsomes using bufuralol as probe; assay type: ADME, Microsome
[3] = molecular target: Calcium/calmodulin-dependent protein kinase type 1 (Homo sapiens) (UniProt Q14012); test: Inhibition of CAMK1 at 28 uM by luciferase fragment complementation assay
[4] = molecular target: Discoidin domain-containing receptor 2 (Homo sapiens) (UniProt Q16832); test: Inhibition of DDR2 at 28 uM by luciferase fragment complementation assay
[5] = molecular target: Mitogen-activated protein kinase 1 (Homo sapiens) (UniProt P28482); test: Inhibition of MAPK1 at 28 uM by luciferase fragment complementation assay
[6] = molecular target: Hepatocyte growth factor receptor (Homo sapiens) (UniProt P08581); test: Inhibition of MET at 28 uM by luciferase fragment complementation assay
[7] = molecular target: Proto-oncogene tyrosine-protein kinase Src (Homo sapiens) (UniProt P12931); test: Inhibition of SRC at 28 uM by luciferase fragment complementation assay
Blood = test: Cytotoxicity against human whole blood assessed as hemolysis at 1 mM; assay type: tissue-based; settings: 1000 µM
Summary of the method: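 Human whole blood anticoagulated with lepirudin, exposed to compound at up to 1 mM; hemolysis checked.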

T1 sequence (O00206 whole entry): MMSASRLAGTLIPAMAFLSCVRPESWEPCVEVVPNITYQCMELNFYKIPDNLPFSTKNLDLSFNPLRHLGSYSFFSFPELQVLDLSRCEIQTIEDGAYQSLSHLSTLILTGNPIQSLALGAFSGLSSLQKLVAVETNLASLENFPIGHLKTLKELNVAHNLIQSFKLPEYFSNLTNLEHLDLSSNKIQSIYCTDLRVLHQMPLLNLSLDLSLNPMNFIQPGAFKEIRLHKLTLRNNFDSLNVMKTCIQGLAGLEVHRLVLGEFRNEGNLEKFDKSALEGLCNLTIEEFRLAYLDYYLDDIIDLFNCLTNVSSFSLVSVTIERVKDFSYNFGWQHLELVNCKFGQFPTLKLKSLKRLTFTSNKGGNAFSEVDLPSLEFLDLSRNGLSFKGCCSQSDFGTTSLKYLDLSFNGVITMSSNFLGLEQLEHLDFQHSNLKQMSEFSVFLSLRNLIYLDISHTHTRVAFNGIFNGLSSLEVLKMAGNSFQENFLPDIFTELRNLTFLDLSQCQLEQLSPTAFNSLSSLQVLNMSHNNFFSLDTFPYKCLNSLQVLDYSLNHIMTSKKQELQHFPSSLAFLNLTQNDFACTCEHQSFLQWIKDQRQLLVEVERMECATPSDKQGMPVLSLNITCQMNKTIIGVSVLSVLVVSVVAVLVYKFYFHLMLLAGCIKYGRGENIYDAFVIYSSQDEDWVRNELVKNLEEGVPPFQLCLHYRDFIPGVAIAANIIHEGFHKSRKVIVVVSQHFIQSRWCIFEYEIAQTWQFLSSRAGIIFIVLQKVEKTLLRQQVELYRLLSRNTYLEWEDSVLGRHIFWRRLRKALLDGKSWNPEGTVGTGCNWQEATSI
Chain of Discoidin domain-containing receptor 2 (Homo sapiens) (Q16832 whole entry, the tested form may be a part): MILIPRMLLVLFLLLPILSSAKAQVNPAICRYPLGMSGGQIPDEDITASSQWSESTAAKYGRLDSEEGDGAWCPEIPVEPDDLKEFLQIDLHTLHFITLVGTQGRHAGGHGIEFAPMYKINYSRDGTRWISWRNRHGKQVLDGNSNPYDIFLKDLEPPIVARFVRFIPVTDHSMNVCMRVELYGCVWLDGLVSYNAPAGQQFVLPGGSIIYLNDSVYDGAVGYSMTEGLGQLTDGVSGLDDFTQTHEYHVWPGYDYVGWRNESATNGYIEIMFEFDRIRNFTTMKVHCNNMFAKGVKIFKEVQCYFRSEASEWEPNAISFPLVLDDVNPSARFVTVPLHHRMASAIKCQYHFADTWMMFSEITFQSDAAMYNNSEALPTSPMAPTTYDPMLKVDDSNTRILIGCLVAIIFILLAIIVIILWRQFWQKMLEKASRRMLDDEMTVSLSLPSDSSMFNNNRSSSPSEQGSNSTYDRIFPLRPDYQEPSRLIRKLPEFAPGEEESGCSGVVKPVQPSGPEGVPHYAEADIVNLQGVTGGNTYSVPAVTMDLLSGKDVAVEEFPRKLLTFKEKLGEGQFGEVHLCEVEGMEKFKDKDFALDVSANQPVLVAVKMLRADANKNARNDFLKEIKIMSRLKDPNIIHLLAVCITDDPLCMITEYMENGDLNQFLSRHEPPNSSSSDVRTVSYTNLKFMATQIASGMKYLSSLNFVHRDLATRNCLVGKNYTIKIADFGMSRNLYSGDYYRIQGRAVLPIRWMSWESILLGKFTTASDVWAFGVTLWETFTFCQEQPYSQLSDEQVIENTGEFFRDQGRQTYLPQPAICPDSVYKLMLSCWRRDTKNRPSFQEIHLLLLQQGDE
Chain of Cytochrome P450 2C19 (P33261 whole entry): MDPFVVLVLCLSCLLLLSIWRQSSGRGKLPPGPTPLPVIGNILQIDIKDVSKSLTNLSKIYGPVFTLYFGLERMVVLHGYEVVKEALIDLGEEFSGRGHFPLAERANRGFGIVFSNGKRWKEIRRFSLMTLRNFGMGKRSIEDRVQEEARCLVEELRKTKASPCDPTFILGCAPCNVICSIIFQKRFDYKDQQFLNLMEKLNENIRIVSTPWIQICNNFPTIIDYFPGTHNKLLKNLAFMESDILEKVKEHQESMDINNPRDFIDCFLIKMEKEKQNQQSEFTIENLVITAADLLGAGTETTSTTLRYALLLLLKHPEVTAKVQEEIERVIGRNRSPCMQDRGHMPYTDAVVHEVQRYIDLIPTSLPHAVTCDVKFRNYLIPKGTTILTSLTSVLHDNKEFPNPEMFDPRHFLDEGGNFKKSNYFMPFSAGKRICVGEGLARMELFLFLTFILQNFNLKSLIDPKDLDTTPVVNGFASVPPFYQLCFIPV
Chain of Calcium/calmodulin-dependent protein kinase type 1 (Homo sapiens) (Q14012 whole entry, looked up, the tested form may be a part): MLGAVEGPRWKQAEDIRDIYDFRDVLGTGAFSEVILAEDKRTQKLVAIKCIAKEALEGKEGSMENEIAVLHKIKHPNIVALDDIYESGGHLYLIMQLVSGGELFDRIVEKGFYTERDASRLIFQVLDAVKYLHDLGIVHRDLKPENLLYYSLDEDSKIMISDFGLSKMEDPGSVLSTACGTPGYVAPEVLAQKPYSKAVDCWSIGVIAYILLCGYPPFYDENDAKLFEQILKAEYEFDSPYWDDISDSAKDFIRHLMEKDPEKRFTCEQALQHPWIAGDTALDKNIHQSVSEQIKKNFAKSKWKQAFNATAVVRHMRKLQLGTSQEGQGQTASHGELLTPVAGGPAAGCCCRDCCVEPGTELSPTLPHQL
Chain of Proto-oncogene tyrosine-protein kinase Src (Homo sapiens) (P12931 2-536 limits assumed): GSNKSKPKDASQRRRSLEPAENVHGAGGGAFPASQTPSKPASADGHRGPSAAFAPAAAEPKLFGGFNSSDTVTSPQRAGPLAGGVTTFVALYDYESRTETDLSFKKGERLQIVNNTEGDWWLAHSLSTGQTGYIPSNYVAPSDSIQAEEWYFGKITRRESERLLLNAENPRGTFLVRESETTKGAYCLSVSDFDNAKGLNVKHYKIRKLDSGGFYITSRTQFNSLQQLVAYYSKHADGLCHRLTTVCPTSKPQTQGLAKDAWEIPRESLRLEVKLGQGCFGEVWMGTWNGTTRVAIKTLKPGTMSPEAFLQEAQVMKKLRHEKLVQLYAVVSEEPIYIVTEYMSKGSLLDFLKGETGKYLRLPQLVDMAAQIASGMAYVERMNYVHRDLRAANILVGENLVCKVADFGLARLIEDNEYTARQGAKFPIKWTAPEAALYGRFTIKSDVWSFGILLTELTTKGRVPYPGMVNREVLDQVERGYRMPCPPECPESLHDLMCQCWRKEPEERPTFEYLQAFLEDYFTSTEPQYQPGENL
Chain of Cytochrome P450 2D6 (P10635 whole entry, the tested form may be a part): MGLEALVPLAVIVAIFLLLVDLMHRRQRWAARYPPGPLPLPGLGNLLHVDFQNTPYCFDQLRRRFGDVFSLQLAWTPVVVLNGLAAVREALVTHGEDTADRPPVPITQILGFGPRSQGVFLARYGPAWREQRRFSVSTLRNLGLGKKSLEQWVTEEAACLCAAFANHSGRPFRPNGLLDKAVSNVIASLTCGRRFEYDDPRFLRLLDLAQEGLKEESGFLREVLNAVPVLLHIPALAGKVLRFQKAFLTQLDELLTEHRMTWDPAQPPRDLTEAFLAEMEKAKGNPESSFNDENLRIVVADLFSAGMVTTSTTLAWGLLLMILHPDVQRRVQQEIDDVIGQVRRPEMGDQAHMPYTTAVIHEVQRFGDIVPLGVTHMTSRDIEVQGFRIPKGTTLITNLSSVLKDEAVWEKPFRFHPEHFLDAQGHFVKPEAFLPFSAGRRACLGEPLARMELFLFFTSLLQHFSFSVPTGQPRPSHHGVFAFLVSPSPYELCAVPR
Chain of Mitogen-activated protein kinase 1 (Homo sapiens) (P28482 whole entry, the tested form may be a part): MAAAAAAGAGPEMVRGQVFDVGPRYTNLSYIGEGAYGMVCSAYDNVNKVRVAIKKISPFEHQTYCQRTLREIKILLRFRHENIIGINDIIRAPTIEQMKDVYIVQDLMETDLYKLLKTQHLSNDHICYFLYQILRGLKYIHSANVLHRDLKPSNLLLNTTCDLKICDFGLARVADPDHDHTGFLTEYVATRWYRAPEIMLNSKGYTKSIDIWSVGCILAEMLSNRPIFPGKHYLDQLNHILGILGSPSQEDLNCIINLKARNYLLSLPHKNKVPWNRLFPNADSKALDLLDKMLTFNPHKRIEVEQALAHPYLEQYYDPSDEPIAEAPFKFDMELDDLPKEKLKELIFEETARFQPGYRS

SMILES: CCOc1ccc(OCC(O)CN(C)Cc2c(C)nn(Cc3ccccc3Cl)c2C)cc1 (racemic)
- pIC50 (Toll-like receptor 4 [1]): 3.50
- inhibition (Toll-like receptor 4 [1]): Dose-dependent effect
- inhibition (Toll-like receptor 4 [2]): Active
- CL (Liver): 300 µL/min/mg
- pIC50 (Cytochrome P450 2C19): 4.70
- pIC50 (Cytochrome P450 2D6): 4.49
- inhibition [3]: ≤ 27%
- inhibition [4]: ≤ 27%
- inhibition [5]: ≤ 27%
- inhibition [6]: ≤ 27%
- inhibition [7]: ≤ 27%
- Activity (Blood): Non-toxic
